Assay results published in ChEMBL document CHEMBL1145061, “New potential uroselective NO-donor alpha1-antagonists” (J Med Chem, 2003).

Legend:
[1] = target: T1, 5-hydroxytryptamine receptor 1A (Homo sapiens, UniProt P08908); test: Inhibition of [3H]8-OH-DPAT binding to 5-hydroxytryptamine 1A receptor serotonergic receptor in human HeLa cells; format: cell-based
T1 sequence (P08908 whole entry): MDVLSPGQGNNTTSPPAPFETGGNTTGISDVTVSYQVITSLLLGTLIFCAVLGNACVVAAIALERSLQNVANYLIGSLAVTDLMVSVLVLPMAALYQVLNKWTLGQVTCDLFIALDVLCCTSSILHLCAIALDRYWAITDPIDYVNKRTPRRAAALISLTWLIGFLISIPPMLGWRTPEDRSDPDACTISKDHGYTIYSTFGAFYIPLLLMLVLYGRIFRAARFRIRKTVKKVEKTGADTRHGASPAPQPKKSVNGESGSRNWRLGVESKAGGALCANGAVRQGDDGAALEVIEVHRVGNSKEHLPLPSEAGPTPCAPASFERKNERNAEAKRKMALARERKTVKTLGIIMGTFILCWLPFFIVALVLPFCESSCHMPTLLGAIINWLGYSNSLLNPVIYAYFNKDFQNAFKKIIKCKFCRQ
Outline: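 Membranes from HeLa cells expressing the cloned human 5-HT1A receptor, [3H]-8-OH-DPAT competition binding.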

[2] = target: T2, Alpha-1A adrenergic receptor (Homo sapiens, UniProt P35348); test: Inhibition of [3H]prazosin binding to cloned human Alpha-1A adrenergic receptor in CHO cells (chinese hamster ovary cells); format: cell-based
T2 sequence (P35348 whole entry): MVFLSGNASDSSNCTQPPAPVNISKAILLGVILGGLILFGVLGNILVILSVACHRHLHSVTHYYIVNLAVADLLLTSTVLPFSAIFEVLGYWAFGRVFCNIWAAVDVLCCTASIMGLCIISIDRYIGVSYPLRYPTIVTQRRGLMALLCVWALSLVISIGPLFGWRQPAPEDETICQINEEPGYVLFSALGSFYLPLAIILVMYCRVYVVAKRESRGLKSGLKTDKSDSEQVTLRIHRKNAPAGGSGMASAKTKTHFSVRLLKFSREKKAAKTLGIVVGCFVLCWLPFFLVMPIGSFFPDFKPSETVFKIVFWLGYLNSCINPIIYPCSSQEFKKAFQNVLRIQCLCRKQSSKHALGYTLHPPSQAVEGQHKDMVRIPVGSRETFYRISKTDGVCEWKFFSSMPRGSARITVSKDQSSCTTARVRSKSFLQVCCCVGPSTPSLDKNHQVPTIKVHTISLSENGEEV
Outline: (§1)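 Membranes from CHO cells expressing cloned human α1a, α1b or α1d subtypes, [3H]prazosin competition binding.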

[3] = target: T3, Adrenergic receptor alpha-2 (Rattus norvegicus, UniProt P22086+P19328+P22909); test: Inhibition of [3H]- rauwolscine binding to alpha-2 adrenergic receptor in membrane of rat cerebral cortex; format: tissue-based
T3 sequence (P22086 whole entry): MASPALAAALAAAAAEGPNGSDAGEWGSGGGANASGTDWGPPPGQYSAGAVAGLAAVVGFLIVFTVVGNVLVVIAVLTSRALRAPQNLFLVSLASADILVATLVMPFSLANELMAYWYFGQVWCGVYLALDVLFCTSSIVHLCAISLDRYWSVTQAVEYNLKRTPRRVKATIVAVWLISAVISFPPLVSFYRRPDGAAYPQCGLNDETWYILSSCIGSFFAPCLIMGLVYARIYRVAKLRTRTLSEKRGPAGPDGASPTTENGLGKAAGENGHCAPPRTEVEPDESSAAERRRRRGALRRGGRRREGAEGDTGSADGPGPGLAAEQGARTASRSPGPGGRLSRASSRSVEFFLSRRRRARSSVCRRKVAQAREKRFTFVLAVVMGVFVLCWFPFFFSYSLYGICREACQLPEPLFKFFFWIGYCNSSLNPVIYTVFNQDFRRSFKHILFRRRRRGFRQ
T3 sequence (P19328 whole entry): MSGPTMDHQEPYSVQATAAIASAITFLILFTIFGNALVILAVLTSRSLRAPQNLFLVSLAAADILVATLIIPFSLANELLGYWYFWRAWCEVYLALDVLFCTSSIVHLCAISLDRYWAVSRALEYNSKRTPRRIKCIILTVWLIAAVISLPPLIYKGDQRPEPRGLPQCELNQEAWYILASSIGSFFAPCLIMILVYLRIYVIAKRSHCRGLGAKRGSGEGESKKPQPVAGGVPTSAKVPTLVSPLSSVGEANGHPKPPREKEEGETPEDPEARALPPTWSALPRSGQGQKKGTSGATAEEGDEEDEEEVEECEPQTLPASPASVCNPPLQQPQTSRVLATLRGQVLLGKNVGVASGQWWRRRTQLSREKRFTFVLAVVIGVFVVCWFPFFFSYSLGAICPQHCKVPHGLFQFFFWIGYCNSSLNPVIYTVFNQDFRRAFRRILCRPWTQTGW
T3 sequence (P22909 whole entry): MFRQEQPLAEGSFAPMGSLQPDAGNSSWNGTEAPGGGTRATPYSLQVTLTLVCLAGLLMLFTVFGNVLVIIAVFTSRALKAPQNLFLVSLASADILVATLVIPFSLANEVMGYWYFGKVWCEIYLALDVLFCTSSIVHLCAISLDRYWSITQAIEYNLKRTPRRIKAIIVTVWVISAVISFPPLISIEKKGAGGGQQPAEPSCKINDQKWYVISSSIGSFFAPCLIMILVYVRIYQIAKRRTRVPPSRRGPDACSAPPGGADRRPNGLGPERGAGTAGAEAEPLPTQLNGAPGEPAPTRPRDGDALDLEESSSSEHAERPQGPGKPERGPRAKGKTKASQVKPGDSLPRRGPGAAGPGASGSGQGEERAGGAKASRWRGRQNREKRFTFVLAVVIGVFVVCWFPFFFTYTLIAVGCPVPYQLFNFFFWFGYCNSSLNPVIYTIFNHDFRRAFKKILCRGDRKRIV
Outline: (§2)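 Native α2 receptors in rat cerebral cortex membranes, competition binding with [3H]rauwolscine.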

[4] = target: T4, Alpha-1B adrenergic receptor (Homo sapiens, UniProt P35368); test: Inhibition of [3H]-prazosin binding to cloned human Alpha-1B adrenergic receptor in CHO cells (chinese hamster ovary cells); format: cell-based; outline: as §1
T4 sequence (P35368 whole entry): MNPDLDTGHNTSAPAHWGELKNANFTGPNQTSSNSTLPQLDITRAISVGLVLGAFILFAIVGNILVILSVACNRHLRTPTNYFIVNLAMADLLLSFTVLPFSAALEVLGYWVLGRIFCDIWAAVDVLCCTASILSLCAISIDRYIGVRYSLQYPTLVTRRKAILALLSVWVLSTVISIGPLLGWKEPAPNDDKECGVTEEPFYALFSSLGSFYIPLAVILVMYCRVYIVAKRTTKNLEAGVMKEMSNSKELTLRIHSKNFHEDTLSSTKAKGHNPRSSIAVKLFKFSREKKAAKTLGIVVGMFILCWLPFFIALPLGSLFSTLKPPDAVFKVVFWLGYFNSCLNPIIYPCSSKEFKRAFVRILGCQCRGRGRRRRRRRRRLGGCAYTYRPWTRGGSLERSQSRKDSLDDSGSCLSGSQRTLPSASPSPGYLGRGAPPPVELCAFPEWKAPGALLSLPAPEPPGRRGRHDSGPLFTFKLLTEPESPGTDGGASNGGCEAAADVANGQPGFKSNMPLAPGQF

[5] = target: T5, Alpha-1A adrenergic receptor (Rattus norvegicus, UniProt P43140); test: Functional Alpha-1A adrenergic receptor antagonistic activity of noradrenaline induced contractions in prostatic portion of rat vas deferens; format: tissue-based; conditions: read-out: pA2 (converted)
T5 sequence (P43140 whole entry): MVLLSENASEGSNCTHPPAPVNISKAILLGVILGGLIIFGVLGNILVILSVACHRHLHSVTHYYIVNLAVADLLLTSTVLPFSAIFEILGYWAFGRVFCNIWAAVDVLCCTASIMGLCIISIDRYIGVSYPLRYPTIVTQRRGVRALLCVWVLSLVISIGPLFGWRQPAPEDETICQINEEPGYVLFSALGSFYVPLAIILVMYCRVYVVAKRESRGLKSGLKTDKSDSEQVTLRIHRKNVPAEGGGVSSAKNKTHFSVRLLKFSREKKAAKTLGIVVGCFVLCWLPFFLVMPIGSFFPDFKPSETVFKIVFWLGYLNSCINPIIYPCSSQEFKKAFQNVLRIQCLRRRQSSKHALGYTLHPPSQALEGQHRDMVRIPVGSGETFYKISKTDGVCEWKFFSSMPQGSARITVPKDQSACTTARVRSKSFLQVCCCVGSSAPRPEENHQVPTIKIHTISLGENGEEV
Outline: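 Rat vas deferens, prostatic portion. Cumulative noradrenaline concentration-response curves were run with and without antagonist. pA2 came from 6-14 determinations. Where two antagonist concentrations were used and gave similar pA2, antagonism was taken as competitive; otherwise an apparent pA2 was taken at one concentration. Where NO relaxation appeared, 1 µM ODQ was added at least 10 min before the antagonist.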

[6] = target: T6, Alpha-1D adrenergic receptor (Homo sapiens, UniProt P25100); test: Inhibition of [3H]-prazosin binding to cloned human Alpha-1D adrenergic receptor in CHO cells (chinese hamster ovary cells); format: cell-based; outline: as §1
T6 sequence (P25100 whole entry): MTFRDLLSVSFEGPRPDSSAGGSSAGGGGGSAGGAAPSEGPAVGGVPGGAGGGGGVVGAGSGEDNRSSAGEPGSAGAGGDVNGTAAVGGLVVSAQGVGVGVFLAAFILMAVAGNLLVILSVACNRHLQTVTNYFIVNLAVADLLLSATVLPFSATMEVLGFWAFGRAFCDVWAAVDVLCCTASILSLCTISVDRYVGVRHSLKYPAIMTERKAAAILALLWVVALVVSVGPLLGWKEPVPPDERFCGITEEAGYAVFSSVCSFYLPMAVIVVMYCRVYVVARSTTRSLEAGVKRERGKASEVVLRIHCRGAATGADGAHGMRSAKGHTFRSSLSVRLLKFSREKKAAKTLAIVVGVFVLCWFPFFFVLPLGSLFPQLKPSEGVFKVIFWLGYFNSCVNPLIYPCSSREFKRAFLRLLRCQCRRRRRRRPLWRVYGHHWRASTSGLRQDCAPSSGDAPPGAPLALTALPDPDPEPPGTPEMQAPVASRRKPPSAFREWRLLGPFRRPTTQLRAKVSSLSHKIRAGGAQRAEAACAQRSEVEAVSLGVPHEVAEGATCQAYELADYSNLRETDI

[7] = Thiol induced NO generation, through griess reaction expressed as % NO2- in presence of 5*10e-4 M L-cysteine
Outline: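 Compound in DMSO diluted to 10^-4 M final in 1:1 v/v 50 mM phosphate buffer (pH 7.4)/MeOH containing 5 × 10^-4 M L-cysteine. Held 1 h at 37 °C, then treated with Griess reagent. Nitrite reported as % NO2- (mol/mol).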

[8] = target: T3, Adrenergic receptor alpha-2; test: Inhibition of [3H]- rauwolscine binding to alpha-2 adrenergic receptor in rat cerebral cortex; format: tissue-based; outline: as §2
[9] = target: T4, Alpha-1B adrenergic receptor; test: Inhibition of [3H]prazosin binding to cloned human Alpha-1B adrenergic receptor in CHO cells (chinese hamster ovary cells); format: cell-based; outline: as §1

| SMILES | Ki [1] | Ki [2] | Ki [3] | Ki [4] | Kb [5] | Ki [6] | NO2- (mol/mol) [7] | Ki [8] | Ki [9] |
| --- | --- | --- | --- | --- | --- | --- | --- | --- | --- |
| COc1ccccc1N1CCN(CCCNC(=O)c2cccc3c(=O)c(C)c(-c4ccccc4)oc23)CC1 [UPIDOSIN] |  |  |  |  | 3.8 nM |  |  | 33.3 nM |  |
| Cc1c(-c2ccccc2)oc2c(C(=O)NCCCN3CCN(c4ccccc4OCCCO[N+](=O)[O-])CC3)cccc2c1=O | 7.2 nM | 0.094 nM | 81.8 nM | 1.2 nM | 2.29 nM | 3.5 nM | < 1% |  |  |
| Cc1c(-c2ccccc2)oc2c(C(=O)NCCCN3CCN(c4ccccc4OCc4no[n+]([O-])c4C(N)=O)CC3)cccc2c1=O | 1.2 nM | 1.8 nM | 359 nM | 15.9 nM | 10.7 nM | 20.4 nM | 5.28% |  |  |

Continued, values first:

| Ki [1] | Ki [2] | Ki [3] | Ki [4] | Kb [5] | Ki [6] | NO2- (mol/mol) [7] | Ki [8] | Ki [9] | SMILES |
| --- | --- | --- | --- | --- | --- | --- | --- | --- | --- |
| 2.2 nM | 0.73 nM | 81.1 nM | 6.5 nM | 34.7 nM | 3.9 nM | 32.3% |  |  | Cc1c(-c2ccccc2)oc2c(C(=O)NCCCN3CCN(c4ccccc4OCc4no[n+]([O-])c4C#N)CC3)cccc2c1=O |
| 1.6 nM | 0.16 nM | 53.5 nM |  | 6.17 nM | 4.2 nM | 1.11% |  | 4.7 nM | Cc1c(-c2ccccc2)oc2c(C(=O)NCCCN3CCN(c4ccccc4OCc4no[n+]([O-])c4C)CC3)cccc2c1=O |
